RGS4 pot – RGS4 potentiation or activation. HEK293 M3R/inducible RGS4, carbachol calcium flux Fluo4; active compounds read low. B-score at 10 µM. hit rate 0.92% among 310,000;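 active = B-score of the integrated calcium signal more than 4 SD below the library mean, with starting fluorescence not abnormally high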;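 also: negative B-score means reduced calcium response which marks RGS4 activation or potentiation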
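Assay system: HEK293 FlpIn-TREx cells, stable M3R, doxycycline-inducible RGS4 / Probe or stimulus: carbachol, ECmax concentration / Times: overnight RGS4 induction, 30 min dye load 37 °C, 20 min compound RT / Signal: kinetic calcium fluorescence imaging with Fluo4-AM dye, 2 µM / Measure: Agonist-evoked peak-minus-minimum fluorescence over baseline, integrated ratio, B score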
MrgX1 PAM – allosterically activates human MrgX1 receptor signaling; Q96LB2; MrgX1-HEK293, Fluo-4 calcium flux, FDSS; active compounds read high; B-score at 10 µM; hit rate 0.63% among 310,000;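 active = plate-corrected calcium response at least 3 library SD above typical, normal starting fluorescence, not activating the receptor alone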;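 also: compound read alongside a low EC10 to EC30 dose of BAM8-22 agonist; peak minus trough fluorescence over baseline measured at the second addition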
Target sequence (Q96LB2 whole entry, looked up): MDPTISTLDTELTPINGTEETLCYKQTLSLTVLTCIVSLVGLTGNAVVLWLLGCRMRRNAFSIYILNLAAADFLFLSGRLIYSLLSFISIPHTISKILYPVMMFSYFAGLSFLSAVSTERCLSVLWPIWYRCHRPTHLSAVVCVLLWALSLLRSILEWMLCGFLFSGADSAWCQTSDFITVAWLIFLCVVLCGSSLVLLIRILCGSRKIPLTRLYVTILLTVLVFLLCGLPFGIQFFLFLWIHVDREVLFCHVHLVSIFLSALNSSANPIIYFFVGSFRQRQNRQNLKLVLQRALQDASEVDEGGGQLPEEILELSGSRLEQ
MrgX1 antag – blocks BAM8-22 activation of human MrgX1 receptor | hit rate 1.3% among 310,000 | MRGX1-HEK293 calcium flux, Fluo-4, BAM8-22 antagonism; active compounds read low | B-score at 10 µM;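 active = calcium-response B-score plate-corrected more than 3 library SD below zero, starting fluorescence within 5 deviations, no agonist response on first addition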;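 also: peak minus trough fluorescence over baseline after final BAM8-22 challenge near maximal dose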
MrgX1 agonist – activates human MrgX1 receptor signaling; MrgX1-HEK293 cells, Fluo-4 calcium fluorescence, agonist mode; active compounds read high; B-score at 10 µM; hit rate 0.44% among 310,000; AID 588627;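 active = calcium response B-score plate-corrected fluorescence ratio at least 3 library SD, with starting fluorescence B-score inside 5 SD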
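Test system: Stable human MrgX1 HEK293 cell line | Schedule: Overnight plating before 1 h dye loading | Read-out basis: Baseline-normalised fluorescence change ratio, B-scored | Detection: Kinetic calcium dye fluorescence, Fluo-4 NW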
RGS4 inh – human RGS4 inhibition; P49798; HEK293 M3R/RGS4 inducible, Fluo-4 calcium flux; active compounds read high; triggered by carbachol at its EC20; B-score at 10 µM; hit rate 0.45% among 310,000;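 active = B-score, a plate-corrected calcium signal, over three deviations above library mean, with baseline fluorescence within five deviations of library mean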;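 also: RGS4 expression induced by doxycycline in cells with stable M3 receptor; B-score is computed from the integrated fluorescence ratio over baseline after carbachol; higher B-score means a larger calcium signal and so more RGS4 inhibition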
Target sequence (P49798 whole entry, looked up): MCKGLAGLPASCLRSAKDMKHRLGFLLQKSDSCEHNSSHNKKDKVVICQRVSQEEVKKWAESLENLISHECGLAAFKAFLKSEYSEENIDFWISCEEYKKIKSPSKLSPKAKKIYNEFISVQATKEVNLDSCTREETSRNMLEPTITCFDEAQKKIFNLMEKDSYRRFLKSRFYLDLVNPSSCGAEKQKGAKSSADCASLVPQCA
MrgX1 antag conf – confirmation of human MrgX1 receptor antagonists | remaining BAM8-22 calcium response % of control (active compounds read low), % at 10 µM | shares compounds with MrgX1 antag | MrgX1-HEK293, BAM8-22 calcium flux, Fluo-4; active compounds read low | hit rate 19% among 2,300;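 active = remaining agonist calcium response no higher than 100% minus 3 SD of agonist-only control wells, with starting fluorescence near control levels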;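 also: agonist BAM8-22 given at a near maximal EC90 to ECmax level; peak minus minimum fluorescence divided by baseline after agonist addition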
HEK293 Ca flux – activity in parental HEK293 cells lacking MrgX1; shares compounds with MrgX1 antag; Fluo-4 calcium fluorescence, FDSS; fluorescence ratio F(max-min)/F0 at 10 µM; hit rate 2% among 4,000; AID 624111;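 active = duplicate-averaged calcium fluorescence ratio at least three times the standard deviation of buffer wells, a nonspecific response in parental cells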
HEK293 Ca counter – activity in parental HEK293 cells without MrgX1; shares compounds with MrgX1 antag; parental HEK293 calcium flux, Fluo-4 fluorescence ratio; active compounds read high; fluorescence ratio F(max-min)/F0 at 10 µM; hit rate 0.4% among 4,000;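 active = calcium fluorescence ratio, averaged over duplicates, at least 3 SD of the buffer-well ratio, meaning a nonspecific response in receptor-free cells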;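 also: untransfected parental HEK293 lacking MrgX1 used as counterscreen for MrgX1 allosteric activators; fluorescence change taken during the second addition on a kinetic imager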
HEK293 Ca cntr2 – activity in parental HEK293 cells lacking MrgX1 receptor | shares compounds with MrgX1 antag | Fluo-4 calcium fluorescence (FDSS); active compounds read high | fluorescence ratio F(max-min)/F0 at 10 µM | hit rate 8.7% among 4,000;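 active = calcium fluorescence ratio at least three times the spread of buffer wells, meaning a non-specific response in parental cells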
An asterisk follows results filed as active; i = inactive; . = not tested or not shown. Only some compounds are listed: those with a hit (about 3.5% of all), similar ones and a draw of the others.

SMILES	RGS4 pot	MrgX1 PAM	MrgX1 antag	MrgX1 agonist	RGS4 inh	MrgX1 antag conf	HEK293 Ca flux	HEK293 Ca counter	HEK293 Ca cntr2
CCN1CNC(=S)N(c2cc(C)ccc2C)C1	i	i	-5.8*	i	i	i	i	i	i
CC(C)(C)NC(=S)NNC(=O)[C@H]1C[C@@H]1c1ccccc1	i	i	i	i	i	.	.	.	.
O=C(c1nc2ccccc2s1)N1CCSCC1	i	i	-10*	i	i	i	i	i	i
CC(C)c1ccc(C(=O)NNC(=O)c2ccncc2)cc1	i	i	i	i	i	.	.	.	.
COCCN(C(=O)COC(=O)/C=C/c1cccs1)c1c(N)n(Cc2ccccc2)c(=O)[nH]c1=O	i	i	-12*	i	i	69%*	i	i	i
Nc1nonc1-c1noc(N2CCCCC2)n1	i	i	-5.5*	i	i	85%*	i	i	i
Cn1c([N+](=O)[O-])cnc1N1CCN(c2nncs2)C1=O	i	i	i	i	i	.	.	.	.
CCCSc1nnc(NC(=O)Nc2ccc(F)cc2)s1	i	i	-5.6*	i	i	71%*	i	i	i
COc1ccccc1NS(=O)(=O)c1cc(NC(=O)c2ccc(Cl)nc2)ccc1Cl	i	i	-14*	i	i	54%*	i	i	i
CCC(C)Nc1nc2c(c(=O)n(C)c(=O)n2C)n1C (stereo not given)	i	i	i	i	i	.	.	.	.
O=[N+]([O-])c1cccc(-c2n[nH]c(=S)n2Cc2ccccc2)c1	i	i	-17*	i	i	i	i	i	i
O=C(CSc1cccc(C(F)(F)F)c1)Nc1ccc(Cl)cc1Cl	i	i	i	i	i	.	.	.	.
CC(Oc1cccc(Cl)c1)C(=O)N(C)CC(=O)Nc1ccc(N2CCOCC2)cc1 (stereo not given)	i	i	i	i	i	.	.	.	.
Cc1ccccc1Cc1c(C)nc2c(C(=O)NCc3ccc4c(c3)OCO4)cnn2c1C	i	i	-4.8*	i	i	i	i	i	i
Cc1ccsc1C(=O)N(Cc1nnc(-c2ccccc2Cl)o1)C1CC1	i	i	-5.8*	i	i	i	i	i	i
O=C(NCc1ccc(Cl)cc1Cl)C1CCN(S(=O)(=O)c2ccc3c(c2)OCCCO3)CC1	i	i	-7.1*	i	i	i	i	i	i
CC(=O)c1cccc(NC(=O)c2ccc3c(=O)n4c(nc3c2)CCCCC4)c1	i	i	i	i	i	.	.	.	.
OCCNc1nc(Nc2ccccc2O)nc(N2CCCC2)n1	i	i	i	i	i	.	.	.	.
Cc1nc([N+](=O)[O-])c(C(=O)OCc2cccc(Br)c2)n1C	i	i	i	i	i	.	.	.	.
Cc1ccc(NC(=O)c2ccccc2-c2ccccc2C(=O)O)cc1	i	i	-6.6*	i	i	i	i	i	i
CCn1c(CSc2nc(C)cs2)nc2cc(S(=O)(=O)N(C)C)ccc21	i	i	-4.6*	i	i	i	i	i	i
O=C(CCc1nnc2ccc(NCc3ccco3)nn12)Nc1cccc(F)c1	i	i	i	i	i	.	.	.	.
O=[N+]([O-])c1ccc(/C=N/NC(=S)Nc2ccccc2C(F)(F)F)o1	i	i	i	i	i	.	.	.	.
O=C1CC(SCCO)C(=O)N1c1ccc(Oc2ccccc2)cc1 (stereo not given)	i	i	i	i	i	.	.	.	.
C/C(=N/NC(=O)CNC(=O)COc1ccccc1)c1ccco1	i	i	i	i	i	.	.	.	.
SMILES	RGS4 pot	MrgX1 PAM	MrgX1 antag	MrgX1 agonist	RGS4 inh	MrgX1 antag conf	HEK293 Ca flux	HEK293 Ca counter	HEK293 Ca cntr2
O=C(/C=C/c1ccccc1)N1CCN(c2c(Cl)cccc2[N+](=O)[O-])CC1	i	i	i	i	i	.	.	.	.
CN(Cc1ccccc1)C(=O)C1CCN(S(=O)(=O)c2cccc3nsnc23)CC1	i	i	i	i	i	.	.	.	.
COc1cc(CCN2C(=O)c3cccc4cccc(c34)C2=O)c(S(=O)(=O)N2CCC(C)CC2)cc1OC	i	i	i	i	i	.	.	.	.
COc1ccc(S(=O)(=O)Nc2ccccc2C(=O)Nc2nc(-c3ccc(F)cc3)cs2)cc1OC	i	i	-8.7*	i	i	i	i	i	i
CC(C)C(=O)Nc1cccc(-c2nc3ncccc3o2)c1	i	i	i	i	i	.	.	.	.
CCCN1CCN(C(=O)CCc2nnc3ccc(N4CCN(c5cccc(OC)c5)CC4)nn23)CC1	i	i	i	i	i	.	.	.	.
Cc1occc1C(=O)Nc1cnn(CCCC(=O)O)c1	i	i	-4.9*	i	i	i	i	i	i
S=C(Nc1ccccc1)Nc1cccc(Br)c1	i	i	-5.4*	i	i	63%*	i	i	i
O=C(O)CCN1CCc2ccccc2C1c1cccs1 (stereo not given)	i	i	i	i	i	.	.	.	.
c1ccc(COc2ccc(OCCn3cncn3)cc2)cc1	i	i	-5.9*	i	i	i	i	i	i
COC(=O)c1ccc(Nc2ncnc3c2cnn3-c2cccc(C)c2)cc1	i	i	-4.8*	i	i	i	i	i	i
O=C(CSc1ncnc2c1cnn2-c1ccccc1)NC1CCCC1	i	i	i	i	i	.	.	.	.
COc1ccccc1CC(=O)Nc1nc(-c2ccc(F)c(F)c2)cs1	i	i	i	i	i	.	.	.	.
Cn1c(=O)c2c(nc(N3CCCCCC3)n2CC(O)COc2ccccc2)n(C)c1=O (stereo not given)	i	i	i	i	i	.	.	.	.
